Ten molecules from ChEMBL document CHEMBL4229548, “Design, synthesis and biological evaluation of lazabemide derivatives as inhibitors of monoamine oxidase” (Bioorg Med Chem, 2018) can be followed below.

Structures are written as SMILES. The source made the active and inactive calls. No cut-off for these calls is given here.

Data set [1] deals with T1, Amine oxidase [flavin-containing] B (Rattus norvegicus, UniProt P19643).
T1 sequence (P19643 whole entry): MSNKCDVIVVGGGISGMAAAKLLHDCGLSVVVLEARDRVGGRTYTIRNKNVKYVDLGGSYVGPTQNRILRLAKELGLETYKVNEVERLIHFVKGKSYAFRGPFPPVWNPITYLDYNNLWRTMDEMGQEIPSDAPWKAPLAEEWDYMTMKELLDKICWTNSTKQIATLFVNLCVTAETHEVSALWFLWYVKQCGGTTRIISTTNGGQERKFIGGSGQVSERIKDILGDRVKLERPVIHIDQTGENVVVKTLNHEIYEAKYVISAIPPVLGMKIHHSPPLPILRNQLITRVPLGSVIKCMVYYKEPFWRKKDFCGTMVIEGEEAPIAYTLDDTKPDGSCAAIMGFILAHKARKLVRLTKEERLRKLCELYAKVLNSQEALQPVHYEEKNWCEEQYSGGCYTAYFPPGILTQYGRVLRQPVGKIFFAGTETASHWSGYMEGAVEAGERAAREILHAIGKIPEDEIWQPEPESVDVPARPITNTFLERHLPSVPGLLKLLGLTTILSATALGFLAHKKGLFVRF
As to the kind of experiment: Inhibition of rat MAOB using benzylamine as substrate pretreated for 1200 secs followed by substrate addition and measured after 3600 secs. In short, it runs like this:
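Enzyme: liver mitochondrial MAO prepared by sucrose differential centrifugation and held in 100 mmol/L K-phosphate pH 7.9. Inhibitor pre-incubated with enzyme 1200 s at 37 °C, 5% CO2. Benzylamine was added (final 2 mmol/L; MAO final 0.15 mg/mL) and reacted 3600 s. Stopped with 10% perchloric acid. Benzaldehyde extracted into cyclohexane and read at A240. DMSO blank.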

Data set [2] concerns the target T2, Amine oxidase [flavin-containing] A (Rattus norvegicus, UniProt P21396).
T2 sequence (P21396 whole entry): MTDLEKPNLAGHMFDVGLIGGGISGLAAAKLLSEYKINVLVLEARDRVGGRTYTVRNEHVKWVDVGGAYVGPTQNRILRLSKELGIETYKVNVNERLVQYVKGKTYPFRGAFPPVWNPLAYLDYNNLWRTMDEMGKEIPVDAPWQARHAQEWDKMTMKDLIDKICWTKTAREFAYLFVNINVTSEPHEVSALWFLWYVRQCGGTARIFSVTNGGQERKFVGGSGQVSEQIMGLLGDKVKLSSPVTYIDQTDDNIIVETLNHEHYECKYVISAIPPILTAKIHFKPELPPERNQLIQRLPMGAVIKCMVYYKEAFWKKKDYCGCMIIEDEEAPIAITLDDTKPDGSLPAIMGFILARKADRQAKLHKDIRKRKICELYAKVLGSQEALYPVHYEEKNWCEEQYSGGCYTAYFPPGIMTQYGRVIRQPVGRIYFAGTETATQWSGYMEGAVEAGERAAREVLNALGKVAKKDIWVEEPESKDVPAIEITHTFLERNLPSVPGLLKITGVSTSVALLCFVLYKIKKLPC
As to the kind of experiment: Inhibition of rat MAOA using 5-hydroxytryptamine as substrate pretreated for 1200 secs followed by substrate addition and measured after 3600 secs.

In data set [3] the test system is Rattus norvegicus. Briefly: In-vivo inhibition of MAO in rat assessed as norepinephrine level in brain at 20 mg/kg/day, po administered for 1 week measured post last dose by HPLC method (reference value: 1.438 +/- 0.054 ng/mg). Type of data set: functional.
Data set [4] deals with Rattus norvegicus. As to the kind of experiment: In-vivo inhibition of MAO in rat assessed as norepinephrine level in plasma at 20 mg/kg/day, po administered for 1 week measured post last dose by HPLC method (reference value: 200 +/- 13.2 ng/ml). The data set is classed as functional.
The subject of data set [5] is Rattus norvegicus. As to the kind of experiment: In-vivo inhibition of MAOA in rat plasma at 20 mg/kg/day, po administered for 1 week measured post last dose. Type of data set: functional, organism-based.
Data set [6] relates to Rattus norvegicus. As to the kind of experiment: In-vivo inhibition of MAO in rat assessed as 5-hydroxytryptamine level in plasma at 20 mg/kg/day, po administered for 1 week measured post last dose by HPLC method (reference value: 67.4 +/- 5.9 ng/ml). The data set is classed as functional.
Data set [7] has as its system Rattus norvegicus. As to the kind of experiment: In-vivo inhibition of MAOA in rat brain at 20 mg/kg/day, po administered for 1 week measured post last dose. Type of data set: functional, organism-based.
The nature of data set [8]: Acute toxicity in po dosed rat. The data set is classed as organism-based. The following applies: in vivo.
Data set [9] concerns Rattus norvegicus. Briefly: In-vivo inhibition of MAO in rat assessed as 5-hydroxytryptamine level in brain at 20 mg/kg/day, po administered for 1 week measured post last dose by HPLC method (reference value: 0.211 +/- 0.03 ng/mg). Type of data set: functional.
Data set [10] relates to Rattus norvegicus. Briefly: In-vivo inhibition of MAO in rat assessed as dopamine level in plasma at 20 mg/kg/day, po administered for 1 week measured post last dose by HPLC method (reference value: 121.3 +/- 10.1 ng/ml). Type of data set: functional.
Data set [11] relates to Rattus norvegicus. As to the kind of experiment: In-vivo inhibition of MAO in rat assessed as dopamine level in brain at 20 mg/kg/day, po administered for 1 week measured post last dose by HPLC method (reference value: 0.459 +/- 0.07 ng/mg). Type of data set: functional.
In data set [12] the test system is Rattus norvegicus. As to the kind of experiment: In-vivo inhibition of MAOB in rat brain at 20 mg/kg/day, po administered for 1 week measured post last dose. The data set is classed as functional, organism-based.
In data set [13] the test system is Rattus norvegicus. As to the kind of experiment: In-vivo inhibition of MAOB in rat plasma at 20 mg/kg/day, po administered for 1 week measured post last dose. The data set is classed as functional, organism-based.

Take `NCCCNC(=O)c1ccc(Cl)cc1`: the IC50 in data set [1] was 1610 µM; in data set [2] it was 24.5 µM.
`O=C(NCO)c1ccc(Cl)cc1`: the Activity in data set [3] worked out at 2.64 ng/mg; in data set [4], 436.9 ng/mL; in data set [6], 123.2 ng/mL; in data set [9], 0.545 ng/mg; in [10], 231.1 ng/mL; in data set [11], 0.832 ng/mg. Further, the IC50 in data set [1] was determined as 1440 µM; in data set [2], 7.49 µM. In addition, the inhibition entry in data set [5] and in [7] was “Active” in each case. Further, the LD50 in data set [8] came to 3000 mg/kg.
Turning to `O=C(NCO)c1ccc(Cl)cn1`, the Activity is 4.12 ng/mg in [3]; 569.2 ng/mL in data set [4]; 100.6 ng/mL in data set [6]; 0.469 ng/mg in [9]; 201.3 ng/mL in data set [10]; 0.667 ng/mg in data set [11]. Further, the inhibition entry in data set [12] and in data set [13] was “Active” throughout. This molecule also showed an LD50 in data set [8] of 3000 mg/kg.
As for `O=C(NCCBr)c1ccc(Cl)cn1`, the IC50 came out at 24.8 µM in data set [1] and 790 µM in data set [2].
On to `O=C(NCCO)c1ccc(Cl)cc1`, for which the Activity in [3] turned out to be 3.73 ng/mg; in data set [4] it was 452.7 ng/mL; in data set [6], 214.8 ng/mL; in [9], 0.753 ng/mg; in data set [10] it was 379.4 ng/mL; in data set [11] it was 1.51 ng/mg. Also, the inhibition entry in data set [5] and in [7] was “Active” each time. Besides, the LD50 in data set [8] is 3090 mg/kg.
Consider `NCCNC(=O)c1ccc(Cl)cc1`, for which the Activity is 3.13 ng/mg in [3]; 440.4 ng/mL in data set [4]; 150.4 ng/mL in data set [6]; 0.613 ng/mg in data set [9]; 307.5 ng/mL in data set [10]; 1.21 ng/mg in [11]. The inhibition result in data set [5] and in data set [7] was “Active” each time. In data set [8], this molecule gave a median lethal dose (LD50) of 2810 mg/kg.
`NCCNC(=O)c1ccc(Cl)cn1` [LAZABEMIDE] had an LD50 in [8] of 1000 to 2000 mg/kg.
`O=C(NCCO)c1ccc(Cl)cn1`: the Activity in [3] came to 4.99 ng/mg; in data set [4], 628.3 ng/mL; in data set [6], 116.4 ng/mL; in data set [9] it was 0.515 ng/mg; in [10], 211.6 ng/mL; in data set [11], 0.768 ng/mg. Further, the inhibition result in [12] and in data set [13] was “Active” each time. The LD50 in [8] was 3060 mg/kg.
For `O=C(NCCN1CCOCC1)c1ccc(Cl)cc1` [MOCLOBEMIDE], in data set [1], the concentration for half-maximal inhibition (IC50) was 783 µM.
With `O=C(NCCBr)c1ccc(Cl)cc1`, the IC50 in data set [1] was determined as 895 µM; in data set [2], 26.8 µM.
